Experimental data published in PubChem BioAssay.
Records with an inconclusive call do not appear.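 Rule for the calls, unless noted: active = viability at or below 27.92% in each of two runs, the all-compound median minus 4 SD; inconclusive = no clear call, values can overlap the other calls; inactive = the rest.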

What was measured:
[1] = S. cerevisiae growth inhibition in permissive medium (OD615), pilot counter-assay for S. cerevisiae lifespan shortening project, permissive growth control (AID 705;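 active = growth inhibition above 25% in both replicates, a cutoff set 3 SD above the mean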); settings: OD615, 24 h, at 10 µM, stronger effect = higher value
How it was run: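 Material: engineered DeaD yeast; compound dosing: one dose 10 µM, DMSO 0.25% final; measure: yeast growth inhibition indicated by reduced 24 h OD615; detection: OD615 turbidity read; incubation: cells pre-grown 4 h, then 24 h compound exposure, 30 °C humidified; medium: permissive synthetic complete medium with raffinose and galactose carbon sources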

[2] = S. cerevisiae growth inhibition in restrictive medium, OD615, pilot screen, restrictive growth control, yeast lifespan reduction project (AID 706;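 active = growth inhibition above a set limit, 3 SD over mean compound inhibition, in both replicates, cut at about 43% in these data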;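 note: modified DeaD lifespan yeast strain shifted to restrictive glucose medium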); settings: OD615, 48 h, at 10 µM, stronger effect = higher value
How it was run: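 material = engineered S. cerevisiae DeaD strain | medium = glucose-based CSMM-D restrictive medium | times = 4 h pre-incubation, 48 h exposure at 30 °C | technique = OD615 absorbance reading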

[3] = doxorubicin toxicity protection in MRP-1 cells – H69AR cells, CellTiter-Glo, duplicate, MRP-1 activator project, pilot screen (AID 807;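 active = viability increase at or above a cutoff of the median across tested compounds plus 3 SD, cut at about 8.5% in these data, passing the limit was not always enough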;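 note: compound pretreatment 18-22 h then 72 h combined with doxorubicin; 0% = doxorubicin alone and 100% = vehicle without doxorubicin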); settings: H69AR viability with doxorubicin, CellTiter-Glo luminescence; at 10 µM; stronger effect = higher value
[4] = viability of HCT116 without oncogenic beta-catenin – human colon tumor cells, pilot screen (AID 823;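 active = cell viability at or below a set limit in both duplicate runs, the limit being the all-compound median minus 4 SD, cut at about 23% in these data, passing the limit was not always enough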;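 note: 0% = wells killed by 20 µM Hyamine and 100% = untreated DMSO cell wells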); settings: HCT116 beta-catenin knockout viability, CellTiter-Glo, 60 h; at 10 µM; stronger effect = lower value
[5] = viability of PTEN-null HCT116 cells – cell-based, HCT116 clonal line, CellTiter-Glo, pilot screen (AID 824); settings: HCT116 PTEN-deleted viability, 60 h, at 10 µM, stronger effect = lower value;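 note: 0% = 20 µM Hyamine control and 100% = vehicle cell control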
[6] = RAM pathway blockade in budding yeast – dse1pr::URA3 reporter, 5-FOA selection, pilot screen (AID 869;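 active = inhibition over a set limit, the all-compound mean plus 3 SD, in both replicate runs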;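 note: 0% = DMSO wells with no growth and 100% = 10 µM 1-NA-PP1 with full growth; RAM network block rescues cells from 5-FOA so hits raise OD615 growth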); settings: S. cerevisiae dse1pr::URA3 5-FOA growth, OD615, 2 d; at 10 µM; stronger effect = higher value; strain carries analog-sensitive mutant Cbk1 kinase
[7] = RAM signaling pathway blockade in yeast – S. cerevisiae, Pdr1DBD-CYC8 efflux-inhibited sensitized strain, primary screen (AID 1298;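 active = RAM network inhibition above 8.4% in each of two replicates, 3 SD over the compound average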;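 note: 0% = DMSO untreated cells without growth and 100% = 10 µM 1-NA-PP1 full growth; higher means more yeast growth rescued from 5-FOA killing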); settings: S. cerevisiae cbk1-as DSE1-URA3 strain, 5-FOA growth OD615, 2 d; at 50 µM; stronger effect = higher value

COCCNC(=O)Cn1cc2c(n1)CCC(C)C2 (stereo not drawn)
inactive: growth inhibition [1] -12.9% | growth inhibition [2] -0.165% | viability increase [3] 0.11% | viability [4] 104% | viability [5] 93.9% | inhibition [6] 2.06% | RAM network inhibition [7] 1.1%

CCN(CC)c1ccc(NC(=O)Cn2cc3c(n2)CCC(C)C3)c(C)c1 (stereo not drawn)
inactive: growth inhibition [1] 2.12% | growth inhibition [2] 1.57% | viability increase [3] 2.97% | viability [4] 80.4% | viability [5] 76.2% | inhibition [6] 0.835% | RAM network inhibition [7] -1.78%

COc1ccccc1N1CCN(C(=O)c2cc3c(=O)n(C)c4ccccc4c3n2C)CC1
inactive: growth inhibition [1] -7.35% | growth inhibition [2] 3.62% | viability increase [3] 2.2% | viability [4] 67.3% | viability [5] 72% | inhibition [6] 0.125% | RAM network inhibition [7] -0.26%

O=C(Nc1cnc2ccccc2c1)c1cccnc1
inactive: growth inhibition [1] 4.78% | growth inhibition [2] 0.625% | viability increase [3] -7.98% | viability [4] 103% | viability [5] 103% | inhibition [6] 1.74% | RAM network inhibition [7] -0.15%

CCNc1nc(OCCNS(=O)(=O)c2cc(C)ccc2C)nc(N(C)C)n1
inactive: growth inhibition [1] -7.45% | growth inhibition [2] -11.1% | viability increase [3] -0.92% | viability [4] 78.7% | viability [5] 78.8% | inhibition [6] 0.025% | RAM network inhibition [7] -0.63%

Cc1ccc(-n2nc3ccc(N)cc3n2)cc1
inactive: growth inhibition [1] -12.9% | growth inhibition [2] 5.77% | viability increase [3] -5.26% | viability [4] 80% | viability [5] 78.5% | inhibition [6] 2.38% | RAM network inhibition [7] 2.79%

CCOC(=O)C1CCN(S(=O)(=O)c2ccc(OCC)cc2)CC1
inactive: growth inhibition [1] -6.07% | growth inhibition [2] -13.5% | viability increase [3] -2.24% | viability [4] 92% | viability [5] 94.4% | inhibition [6] 0.575% | RAM network inhibition [7] 6.62%

COc1ccc(S(=O)(=O)Cc2ccc(C(=O)N3CCC(C(N)=O)CC3)o2)cc1
inactive: growth inhibition [1] -3.35% | growth inhibition [2] 0.07% | viability increase [3] -0.31% | viability [4] 76% | viability [5] 93.5% | inhibition [6] 2.22% | RAM network inhibition [7] 4.37%

CCOC(=O)N1CCN(C(c2ccc(C)cc2)c2sc3nc(C)nn3c2O)CC1 (stereo not drawn)
inactive: growth inhibition [1] 2.26% | growth inhibition [2] 4.33% | viability increase [3] -0.59% | viability [4] 108% | viability [5] 102% | inhibition [6] 0.185% | RAM network inhibition [7] 0.28%

CCCCSC1=C(C#N)C(c2ccccc2C)CC(=O)N1 (stereo not drawn)
inactive: growth inhibition [1] -14.2% | growth inhibition [2] 3.23% | viability increase [3] -2.96% | viability [4] 95.1% | viability [5] 79.6% | inhibition [6] 1.03% | RAM network inhibition [7] 5.84%

Cn1nc(-c2ccc(Cl)cc2)c2cc(C(=O)N3CCN(c4ccccc4)CC3)sc21
inactive: growth inhibition [1] -0.325% | growth inhibition [2] -3.28% | viability increase [3] -5.26% | viability [4] 71.2% | viability [5] 72.2% | inhibition [6] 3.44% | RAM network inhibition [7] 5.19%

Cc1ccn2cc(CCNC(=O)c3ccc(Br)o3)nc2c1
inactive: growth inhibition [1] -10.6% | growth inhibition [2] -12.7% | viability increase [3] -0.26% | viability [4] 93.8% | viability [5] 95.4% | inhibition [6] 3.01% | RAM network inhibition [7] 4.83%

COC(=O)CCC(=O)Nc1ccc(NC(=O)CCC(=O)OC)cc1
inactive: growth inhibition [1] -0.195% | growth inhibition [2] 0.195% | viability increase [3] -1.73% | viability [4] 103% | viability [5] 96.9% | inhibition [6] 1.73% | RAM network inhibition [7] 0.97%

CCOCCn1c(SCCc2ccccc2)nc2c1c(=O)[nH]c(=O)n2C
inactive: growth inhibition [1] -3.39% | growth inhibition [2] 10.7% | viability increase [3] -1.92% | viability [4] 98.8% | viability [5] 98.9% | inhibition [6] 1.69% | RAM network inhibition [7] 0.11%

CC(C)N1CCc2c(sc(NC(=O)c3ccc(S(=O)(=O)N4CCOCC4)cc3)c2C(N)=O)C1
inactive: growth inhibition [1] -2.23% | growth inhibition [2] -11.5% | viability increase [3] -3.25% | viability [4] 92.6% | viability [5] 88.7% | inhibition [6] 2.21% | RAM network inhibition [7] 1.28%

CN1CCN(CCCNC(=O)c2cn(C)c3ccc(S(=O)(=O)N(C)C)cc3c2=O)CC1
inactive: growth inhibition [1] -0.94% | growth inhibition [2] 2.12% | viability increase [3] -0.23% | viability [4] 103% | viability [5] 103% | inhibition [6] -0.355% | RAM network inhibition [7] 5.1%

O=C(C1CCN(S(=O)(=O)c2cccc3cccnc23)CC1)N1CCn2c1nc1ccccc12
inactive: growth inhibition [1] -1.95% | growth inhibition [2] -3.35% | viability increase [3] -1.86% | viability [4] 87.7% | viability [5] 83.2% | inhibition [6] 2.52% | RAM network inhibition [7] -1.55%

COCCCNC(=O)CN(c1ccc(Cl)c(Cl)c1)S(C)(=O)=O
inactive: growth inhibition [1] 0.93% | growth inhibition [2] -7.01% | viability increase [3] -1.44% | viability [4] 99.4% | viability [5] 101% | inhibition [6] 0.96% | RAM network inhibition [7] -0.77%

O=S(=O)(NCc1cccnc1)c1ccc(Cl)c(Cl)c1
inactive: growth inhibition [1] -0.945% | growth inhibition [2] -19.6% | viability increase [3] -0.3% | viability [4] 98.9% | viability [5] 93.8% | inhibition [6] 0.75% | RAM network inhibition [7] 4.18%

CCCCn1cc(C(C)(C)C)c(C#N)c1NC(C)=O
inactive: growth inhibition [1] -21.7% | growth inhibition [2] -4.88% | viability increase [3] -1.24% | viability [4] 97.8% | viability [5] 98.8% | inhibition [6] 1.43% | RAM network inhibition [7] 5.33%

CCc1nnc(NC(=O)c2ccc(S(=O)(=O)N3CCOCC3)cc2)s1
inactive: growth inhibition [1] -10.4% | growth inhibition [2] -20.2% | viability increase [3] -1.63% | viability [4] 105% | viability [5] 94.6% | inhibition [6] 1.92% | RAM network inhibition [7] 9.48%

O=C(NC1CSC/C1=N\O)c1ccccc1 (stereo not drawn)
inactive: growth inhibition [1] -9.51% | growth inhibition [2] -1.84% | viability increase [3] -2.52% | viability [4] 103% | viability [5] 101% | inhibition [6] 1.17% | RAM network inhibition [7] 1.84%

CC(=O)NCc1nc2ccccc2n1Cc1ccccc1F
inactive: growth inhibition [1] -7.66% | growth inhibition [2] -15.8% | viability increase [3] -0.31% | viability [4] 108% | viability [5] 104% | inhibition [6] 3.39% | RAM network inhibition [7] 2.03%

O=C(CC1NCCNC1=O)OCCCc1ccccc1 (stereo not drawn)
inactive: growth inhibition [1] -0.955% | growth inhibition [2] -2.82% | viability increase [3] 0.07% | viability [4] 99.1% | viability [5] 99.9% | inhibition [6] 1.09% | RAM network inhibition [7] 5.29%
